Measurements pooled from the literature.
Compare with care: the assays were run in different laboratories.
Ribonuclease H1: Ribonuclease H1 (Homo sapiens, UniProt O60930)
CNR2: Cannabinoid receptor 2 (CNR2, Homo sapiens, UniProt P34972)
F10: Coagulation factor X (F10, Homo sapiens, UniProt P00742)

O=C1c2ccccc2C(c2ccccc2F)C(=O)N1O (centres unmarked)
IC50 (Ribonuclease H1; enzyme activity, inhibitor): 4.64 µM

CCCCCn1nc(C(=O)NC(C)(C)c2cccc(C(N)=O)c2)c2ccccc21
Ki (CNR2; ligand displacement, radioligand; cell membranes): 0.25 µM

CCCCCc1ccccc1C/C=C\C/C=C\C/C=C\CCCC(=O)N[C@H](C)CO
EC50 (CNR2; β-arrestin recruitment, agonist): 0.436 µM

O=[N+]([O-])c1ccc(O)c([N+](=O)[O-])c1
Kd (Casein kinase I isoform alpha (CSNK1A1, Homo sapiens, UniProt P48729); binding, SPR): > 50 µM

CC(C)(NC(=O)c1nn(CC2CCCC2)c2ccccc12)c1cccc(C(N)=O)c1
Ki (CNR2; ligand displacement, radioligand; cell membranes): 0.11 µM

O=C1Cc2cc(-c3ccco3)ccc2C(=O)N1O
IC50 (Ribonuclease H1; enzyme activity, inhibitor): 2.39 µM

CC[C@H](C)[C@@H](C(=O)N1CCC[C@H]1c1nccs1)N(C)C(=O)[C@H](CC(C)C)N(C)C(=O)[C@H](Cc1ccc(OC)cc1)N(C)C(=O)/C=C(\C)OC
IC50 (CNR2; ligand displacement, radioligand): 6.1 µM

C[C@H](NC(=O)[C@H](CCC(N)=O)NC(=O)CCCCNC(=N)N)C(=O)N[C@@H](CCCNC(=N)N)C(=O)c1nc2ccccc2s1
Ki (F10; cell-free assay): 0.085 µM

CCCC[C@H](NC(C)=O)C(=O)N[C@H]1CC(=O)NCCCC[C@@H](C(=O)N2CCC[C@@H]2C(=O)N[C@@H](C(=O)N2CCC[C@@H]2C(N)=O)C(C)C)NC(=O)[C@H](Cc2c[nH]c3ccccc23)NC(=O)[C@H](CCCNC(=N)N)NC(=O)[C@@H](Cc2ccccc2)NC(=O)[C@@H]2CCCN2C1=O
EC50 (Melanocortin receptor 5 (MC5R, Homo sapiens, UniProt P33032); cAMP, agonist): 0.000391 µM

c1cncc([C@@H]2CCCN2)c1
Ki (Neuronal acetylcholine receptor; alpha2/beta2 (Rattus norvegicus, UniProt P12389+P12390); cell-free assay, radioligand): 0.0871 µM

CCOC(=O)N[C@@H](CCCNC(=N)N)C(=O)N[C@@H](CCC(N)=O)C(=O)N[C@@H](Cc1ccccc1)C(=O)N[C@@H](CCCNC(=N)N)C(=O)c1nc2ccccc2s1
Ki (F10; cell-free assay): 0.015 µM

CCCCC/C=C\[C@H](C)/C=C\C/C=C\Cc1ccccc1CCCC(=O)OC(CO)CO
EC50 (CNR2; β-arrestin recruitment, agonist): 4.18 µM

CC(C)(C#N)CCCn1nc(C(=O)NC(C)(C)c2cccc(C(N)=O)c2)c2ccccc21
Ki (CNR2; ligand displacement, radioligand; cell membranes): 0.13 µM

CCCCC/C=C\[C@H](C)/C=C\C/C=C\Cc1ccccc1CCCC(=O)N[C@H](C)CO
EC50 (CNR2; cAMP, agonist): 0.751 µM

COc1ccc(CCCCC(=O)C(F)(F)C(F)(F)F)cc1
IC50 (85/88 kDa calcium-independent phospholipase A2 (PLA2G6, Homo sapiens, UniProt O60733); enzyme activity, inhibitor): 0.17 µM

CCCCC/C=C\C/C=C\C/C=C\Cc1ccccc1CCCC(=O)N[C@H](C)CO
EC50 (CNR2; β-arrestin recruitment, agonist): 0.0147 µM

CC(C)(NC(=O)c1nn(CCCCC(F)(F)F)c2ccccc12)c1cccc(C(N)=O)c1
Ki (CNR2; ligand displacement, radioligand; cell membranes): 0.3 µM
